Calls of active or inactive are those of the source. The rule behind the calls is not given here.
What was measured:
[1] = Inhibition of recombinant type N-terminal His6-tagged 2 R67 DHFR expressed in Escherichia coli BL21 using DHF as substrate by spectrophotometry
Method in brief: (§1)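 His-tagged R67 DHFR purified from E. coli by Ni affinity with an imidazole gradient. Activity followed as NADPH plus DHF depletion at 340 nm (Δε 12800 M⁻¹cm⁻¹) in 400 mM HEPES pH 7.0 with 10% final DMSO. Reactions started with 250 nM enzyme; initial rates (<10% conversion). Ki via Cheng–Prusoff with KM(NADPH) 1.6 μM, assuming competitive inhibition.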

[2] = target: T1, Dihydrofolate reductase (Homo sapiens) (UniProt P00374); assay: Inhibition of human chromosomal DHFR expressed in Escherichia coli BL21 using DHF as substrate assessed as remaining activity at 30 mM by spectrophotometry relative to control
T1 sequence (whole entry): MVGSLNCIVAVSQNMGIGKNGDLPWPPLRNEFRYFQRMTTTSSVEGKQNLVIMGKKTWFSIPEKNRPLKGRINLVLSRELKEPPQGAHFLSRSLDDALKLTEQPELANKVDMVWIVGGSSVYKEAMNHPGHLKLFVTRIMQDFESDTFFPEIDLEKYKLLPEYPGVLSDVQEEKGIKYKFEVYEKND
Method in brief: (§2)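 Human chromosomal DHFR overexpressed in E. coli BL21(DE3). Spectrophotometric assay at 340 nm following NADPH/DHF depletion in 50 mM potassium phosphate pH 8.0, 10% final DMSO, initial rates. Each compound was tested at its highest concentration allowed by solubility and absorbance; activity reported relative to the uninhibited control.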

[3] = target: T1, Dihydrofolate reductase (Homo sapiens); assay: Inhibition of human chromosomal DHFR expressed in Escherichia coli BL21 using DHF as substrate assessed as remaining activity at 400 uM by spectrophotometry relative to control
[4] = Competitive inhibition of recombinant R67 DHFR expressed in Escherichia coli BL21 using 25 to 164 uM DHF as substrate by Dixon plot analysis in the presence of 50 uM of NADPH
Method in brief: (§3)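 Dixon method in 50 mM potassium phosphate pH 7.0, 10% DMSO. NADPH series: DHF fixed at 50 μM, NADPH at 5 or 80 μM, inhibitor over a range spanning Ki. DHF series: NADPH fixed at 50 μM. Reciprocal rates plotted against inhibitor concentration; Ki taken from the slope intersection; triplicates, mean ± SD.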

Escherichia coli = assay: Antibacterial activity against Escherichia coli […] expressing […] up to 1 mM in presence of 50 ug/mL Trimethoprim; type: functional, organism-based
Method in brief: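 E. coli XL1-Blue expressing R67 DHFR grown in M9 minimal medium with 50 μg/mL TMP to block chromosomal DHFR; growth inhibition tested up to 1 mM (maximal concentration).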

[5] = Cytotoxicity against mouse 3T6 cells assessed as cell death at 200 uM after 72 hrs by MTT assay; type: cell-based
Method in brief: (§4)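 Mouse 3T6 embryonic fibroblasts in DMEM + 10% heat-inactivated FBS, 37 °C, 5% CO2, seeded at 5×10³ cells/well. Eight dilutions 0.05–200 μM from DMSO, medium with compound renewed at 24 h, 48 h further incubation. MTT 3 h, read at 540 nm with 690 nm reference. Triplicates; % inhibition versus blank-corrected solvent controls; IC50 from the plot.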

[6] = Competitive inhibition of recombinant R67 DHFR expressed in Escherichia coli BL21 using DHF as substrate by Dixon plot analysis in the presence of 5 to 80 uM NADPH; method in brief: as §3
[7] = target: T1, Dihydrofolate reductase (Homo sapiens); assay: Inhibition of human chromosomal DHFR expressed in Escherichia coli BL21 using DHF as substrate assessed as remaining activity at 300 uM by spectrophotometry relative to control
[8] = Cytotoxicity against mouse 3T6 cells after 72 hrs by MTT assay; type: cell-based; method in brief: as §4
[9] = target: T1, Dihydrofolate reductase (Homo sapiens); assay: Inhibition of human chromosomal DHFR expressed in Escherichia coli BL21 using DHF as substrate assessed as remaining activity at 1 mM by spectrophotometry relative to control; method in brief: as §2
[10] = target: T1, Dihydrofolate reductase (Homo sapiens); assay: Inhibition of human chromosomal DHFR expressed in Escherichia coli BL21 using DHF as substrate assessed as remaining activity at 10 mM by spectrophotometry relative to control; method in brief: as §2
[11] = target: T1, Dihydrofolate reductase (Homo sapiens); assay: Inhibition of human chromosomal DHFR expressed in Escherichia coli BL21 using DHF as substrate assessed as remaining activity at 5 mM by spectrophotometry relative to control; method in brief: as §2
[12] = Inhibition of Escherichia coli R67 DHFR; method in brief: as §1
[13] = target: T1, Dihydrofolate reductase (Homo sapiens); assay: Inhibition of human chromosomal DHFR expressed in Escherichia coli BL21 using DHF as substrate assessed as remaining activity at 2.5 mM by spectrophotometry relative to control; method in brief: as §2

SMILES	inhibition [1]	IC50 [1] [µM]	Ki [1] [µM]	other results
CC(C)n1nnc2cc(C(=O)O)ccc21	inactive			
Nc1cc2ccccc2cc1C(=O)O	inactive			
Oc1nncc2ccccc12 [PHTHALAZINONE]		17000	530	Activity [2]: 97%
O=C(O)c1ccc2[nH]c(-c3ccc(OCCCCCOc4ccc(-c5nc6cc(C(=O)O)ccc6[nH]5)cc4)cc3)nc2c1		64	2	Activity [3]: 95%; Ki [4]: 9.7 µM; Activity (Escherichia coli): inactive; Activity [5]: 40%; Ki [6]: 4.2 µM
O=C(O)c1ccc2[nH]nnc2c1		8400	260	Activity [2]: 69%
c1ccc2[nH]c(-c3ccc(OCCCCCOc4ccc(-c5nc6ccccc6[nH]5)cc4)cc3)nc2c1		≥ 300		Activity [7]: 110%; IC50 [8]: 0.98 µM
COc1ccc2cc(C(=O)O)ccc2c1	inactive			
O=C(O)c1ccc(OCCCCCOc2ccc(C(=O)O)cc2)cc1		≥ 1000		IC50 [8]: 34 µM; Activity [9]: 100%
O=C(O)c1ccc2[nH]cnc2c1		2600	80	Activity [10]: 75%
O=C(O)c1cc2nccnc2s1		2000	61	Activity [11]: 37%
O=C(O)c1ccc2c(c1)OCO2	inactive			
CO[C@@H]1[C@@H](OC(N)=O)[C@@H](O)[C@H](Oc2ccc3c(O)c(NC(=O)c4ccc(O)c(CC=C(C)C)c4)c(=O)oc3c2C)OC1(C)C [NOVOBIOCIN]				Ki [12]: 70 µM
c1ccc2[nH]cnc2c1	inactive			
O=C(O)c1ccc2[nH]c(-c3ccc(OCC(O)COc4ccc(-c5nc6cc(C(=O)O)ccc6[nH]5)cc4)cc3)nc2c1		130	4	Activity (Escherichia coli): inactive; Activity [5]: 40%; Activity [9]: 95%
COc1cc2c(OC)cccc2cc1C(=O)O		1800	55	Activity [11]: 14%
Cc1nc2cc(C(=O)O)ccc2[nH]1	inactive			
Nc1ccc2cc(C(=O)O)ccc2c1		1700	51	Activity [13]: 14%
Nc1c(/N=N/c2ccc(-c3ccc(/N=N/c4cc(S(=O)(=O)O)c5ccccc5c4N)cc3)cc2)cc(S(=O)(=O)O)c2ccccc12 [CONGO RED]				Ki [12]: 2 µM
O=C(O)c1ccc2cc(O)ccc2c1		6100	190	Activity [10]: 13%

— ChEMBL document CHEMBL2040719, “Fragment-based design of symmetrical bis-benzimidazoles as selective inhibitors of the trimethoprim-resistant, type II R67 dihydrofolate reductase” (J Med Chem, 2012)
